Data: ChEMBL document CHEMBL1138064, “Discovery of N-[(3R)-1-azabicyclo[2.2.2]oct-3-yl]furo[2,3-c]pyridine-5-carboxamide, an agonist of the alpha7 nicotinic acetylcholine receptor, for the potential treatment of cognitive deficits in schizophrenia: synthesis and structure--activity relationship” (J Med Chem, 2006)
The source made the active and inactive calls. The rule behind the calls is not given here.

Experiments:
[1] = molecular target: Neuronal acetylcholine receptor subunit alpha-7 (Rattus norvegicus) (UniProt Q05941); assay: Activity at alpha-7 nAChR in Sprague-Dawley rat hippocampal neurons assessed as induction of MLA-inhibited desensitizing inward current at 3 uM relative to (-)-nicotine; format: functional, tissue-based; parameters: scale not given: the % may be the effect or the level left; details: Hippocampus
How it was run: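 Rat hippocampal neurons were recorded by whole-cell patch clamp with rapid agonist application. Desensitizing inward currents were measured, and α7 mediation was tested with MLA (10 nM), n = 3.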

[2] = molecular target: 5-hydroxytryptamine receptor 6 (Homo sapiens) (UniProt P50406); assay: Inhibition of 5HT6 receptor at 1 uM
Chain of 5-hydroxytryptamine receptor 6 (Homo sapiens) (P50406 whole entry): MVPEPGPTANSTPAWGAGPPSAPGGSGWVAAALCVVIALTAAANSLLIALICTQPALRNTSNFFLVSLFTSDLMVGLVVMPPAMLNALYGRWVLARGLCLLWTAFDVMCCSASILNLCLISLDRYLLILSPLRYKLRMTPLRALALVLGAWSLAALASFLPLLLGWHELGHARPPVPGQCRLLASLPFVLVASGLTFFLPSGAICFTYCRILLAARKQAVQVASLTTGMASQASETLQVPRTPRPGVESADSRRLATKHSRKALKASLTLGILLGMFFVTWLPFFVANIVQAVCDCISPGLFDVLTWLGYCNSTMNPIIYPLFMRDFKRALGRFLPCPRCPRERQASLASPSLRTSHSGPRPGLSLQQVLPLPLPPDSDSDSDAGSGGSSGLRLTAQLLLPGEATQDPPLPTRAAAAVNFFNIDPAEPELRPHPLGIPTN

[3] = molecular target: Beta-1 adrenergic receptor (Homo sapiens) (UniProt P08588); assay: Inhibition of adrenergic beta-1 receptor at 1 uM
Rattus norvegicus [4] = assay: Reversal of amphetamine-induced gating deficit in Sprague-Dawley at 0.3 mg/kg, iv; format: functional, organism-based; parameters: dose 0.3 mg/kg
How it was run: (§1)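 Anesthetised rats; d-amphetamine 1 mg/kg iv given to disrupt auditory gating recorded in the hippocampal CA3 region (conditioning vs test responses, analogous to human P50). Agonist given iv afterwards; read-out is % gating versus amphetamine-alone. The 10 mg/kg dose was run as a separate experiment. Brain drug levels were measured after the iv doses.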

[5] = molecular target: Cathepsin G (Homo sapiens) (UniProt P08311); assay: Inhibition of cathepsin G at 1 uM
[6] = molecular target: Vasoactive intestinal polypeptide receptor 1 (Homo sapiens) (UniProt P32241); assay: Inhibition of VIP1 receptor at 1 uM
Rattus norvegicus [7] = assay: Ability to recognize novel object in Sprague-Dawley rat at 1 mg/kg, sc after 24 hrs; format: functional, organism-based; parameters: dose 1 mg/kg
How it was run: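 Rats dosed subcutaneously 30 min before each of three experimental sessions. Discrimination between the novel and the familiar object was scored after a 24 h delay.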

[8] = molecular target: 5-hydroxytryptamine receptor 1B (Homo sapiens) (UniProt P28222); assay: Inhibition of 5HT1B receptor at 1 uM
[9] = molecular target: Sodium-dependent serotonin transporter (Homo sapiens) (UniProt P31645); assay: Inhibition of human 5-HT transporter at 1 uM
[10] = molecular target: Neuromedin-K receptor (Homo sapiens) (UniProt P29371); assay: Inhibition of NK3 receptor at 1 uM
MAO-A = MAO-A (Homo sapiens, UniProt P21397); assay: Inhibition of MAO-A at 1 uM
[11] = molecular target: Phospholipase A2 (Homo sapiens) (UniProt P04054); assay: Inhibition of phospholipase A2 at 1 uM
Rattus norvegicus [12] = assay: Reversal of amphetamine-induced gating deficit in Sprague-Dawley at 1 mg/kg, iv; format: functional, organism-based; parameters: dose 1 mg/kg; how it was run: as §1
[13] = molecular target: Mu-type opioid receptor (Homo sapiens) (UniProt P35372); assay: Inhibition of human mu opioid receptor at 1 uM
Chain of Mu-type opioid receptor (Homo sapiens) (P35372 whole entry): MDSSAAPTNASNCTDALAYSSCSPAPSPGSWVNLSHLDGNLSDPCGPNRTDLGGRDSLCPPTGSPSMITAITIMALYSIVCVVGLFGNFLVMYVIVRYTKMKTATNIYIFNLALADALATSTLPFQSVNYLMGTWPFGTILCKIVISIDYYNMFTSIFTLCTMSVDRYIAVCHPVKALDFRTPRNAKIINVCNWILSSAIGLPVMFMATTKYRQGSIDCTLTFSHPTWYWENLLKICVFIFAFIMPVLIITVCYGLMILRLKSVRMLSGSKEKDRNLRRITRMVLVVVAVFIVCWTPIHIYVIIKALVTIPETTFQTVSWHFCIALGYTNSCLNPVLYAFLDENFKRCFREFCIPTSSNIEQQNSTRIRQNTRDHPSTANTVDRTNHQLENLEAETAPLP

[14] = molecular target: Atrial natriuretic peptide receptor (Homo sapiens) (UniProt P20594+P16066+P17342); assay: Inhibition of ANP receptor at 1 uM; format: protein assay
Chain of Atrial natriuretic peptide receptor (Homo sapiens) (P16066 whole entry, looked up): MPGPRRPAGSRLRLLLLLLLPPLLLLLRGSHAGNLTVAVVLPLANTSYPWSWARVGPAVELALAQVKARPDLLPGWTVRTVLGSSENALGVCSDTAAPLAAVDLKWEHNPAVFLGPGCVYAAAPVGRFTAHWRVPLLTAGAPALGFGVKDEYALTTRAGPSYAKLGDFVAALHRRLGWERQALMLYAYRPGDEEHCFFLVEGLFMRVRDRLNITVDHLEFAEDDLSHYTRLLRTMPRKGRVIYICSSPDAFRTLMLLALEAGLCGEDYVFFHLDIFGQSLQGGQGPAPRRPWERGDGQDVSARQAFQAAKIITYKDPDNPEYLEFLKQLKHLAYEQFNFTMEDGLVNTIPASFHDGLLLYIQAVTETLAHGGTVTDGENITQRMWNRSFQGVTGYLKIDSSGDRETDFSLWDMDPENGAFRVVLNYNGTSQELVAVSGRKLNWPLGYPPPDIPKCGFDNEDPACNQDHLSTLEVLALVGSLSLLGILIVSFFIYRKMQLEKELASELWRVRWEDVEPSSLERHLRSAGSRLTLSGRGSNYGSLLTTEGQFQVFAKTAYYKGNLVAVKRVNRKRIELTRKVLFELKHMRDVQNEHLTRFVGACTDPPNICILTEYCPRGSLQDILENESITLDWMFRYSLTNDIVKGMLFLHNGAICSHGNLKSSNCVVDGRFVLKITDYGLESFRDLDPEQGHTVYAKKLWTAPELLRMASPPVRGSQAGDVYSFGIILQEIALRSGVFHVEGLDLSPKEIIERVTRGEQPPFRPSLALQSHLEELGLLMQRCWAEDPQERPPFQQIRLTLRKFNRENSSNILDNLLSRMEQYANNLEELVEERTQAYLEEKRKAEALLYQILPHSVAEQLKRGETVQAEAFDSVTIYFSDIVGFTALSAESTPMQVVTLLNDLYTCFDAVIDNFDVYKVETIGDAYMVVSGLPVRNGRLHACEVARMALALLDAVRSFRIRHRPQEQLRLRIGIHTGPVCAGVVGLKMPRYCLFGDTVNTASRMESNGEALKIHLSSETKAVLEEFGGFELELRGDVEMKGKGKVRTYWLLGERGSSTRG
Chain of Atrial natriuretic peptide receptor (Homo sapiens) (P17342 whole entry, looked up): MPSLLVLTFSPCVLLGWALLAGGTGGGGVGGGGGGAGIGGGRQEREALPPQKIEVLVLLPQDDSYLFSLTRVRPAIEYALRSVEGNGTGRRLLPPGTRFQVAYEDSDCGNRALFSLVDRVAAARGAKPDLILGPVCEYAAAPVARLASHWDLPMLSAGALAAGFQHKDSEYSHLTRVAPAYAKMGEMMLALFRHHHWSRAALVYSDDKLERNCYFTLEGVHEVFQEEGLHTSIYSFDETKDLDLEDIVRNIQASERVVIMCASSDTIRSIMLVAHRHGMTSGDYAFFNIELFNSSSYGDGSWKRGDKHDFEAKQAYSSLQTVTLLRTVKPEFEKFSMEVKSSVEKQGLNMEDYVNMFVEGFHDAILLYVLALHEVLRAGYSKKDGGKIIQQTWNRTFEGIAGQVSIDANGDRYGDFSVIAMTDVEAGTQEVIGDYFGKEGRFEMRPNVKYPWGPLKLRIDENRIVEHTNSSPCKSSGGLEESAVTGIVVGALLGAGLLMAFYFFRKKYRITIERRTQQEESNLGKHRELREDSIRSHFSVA
Chain of Atrial natriuretic peptide receptor (Homo sapiens) (P20594 whole entry, looked up): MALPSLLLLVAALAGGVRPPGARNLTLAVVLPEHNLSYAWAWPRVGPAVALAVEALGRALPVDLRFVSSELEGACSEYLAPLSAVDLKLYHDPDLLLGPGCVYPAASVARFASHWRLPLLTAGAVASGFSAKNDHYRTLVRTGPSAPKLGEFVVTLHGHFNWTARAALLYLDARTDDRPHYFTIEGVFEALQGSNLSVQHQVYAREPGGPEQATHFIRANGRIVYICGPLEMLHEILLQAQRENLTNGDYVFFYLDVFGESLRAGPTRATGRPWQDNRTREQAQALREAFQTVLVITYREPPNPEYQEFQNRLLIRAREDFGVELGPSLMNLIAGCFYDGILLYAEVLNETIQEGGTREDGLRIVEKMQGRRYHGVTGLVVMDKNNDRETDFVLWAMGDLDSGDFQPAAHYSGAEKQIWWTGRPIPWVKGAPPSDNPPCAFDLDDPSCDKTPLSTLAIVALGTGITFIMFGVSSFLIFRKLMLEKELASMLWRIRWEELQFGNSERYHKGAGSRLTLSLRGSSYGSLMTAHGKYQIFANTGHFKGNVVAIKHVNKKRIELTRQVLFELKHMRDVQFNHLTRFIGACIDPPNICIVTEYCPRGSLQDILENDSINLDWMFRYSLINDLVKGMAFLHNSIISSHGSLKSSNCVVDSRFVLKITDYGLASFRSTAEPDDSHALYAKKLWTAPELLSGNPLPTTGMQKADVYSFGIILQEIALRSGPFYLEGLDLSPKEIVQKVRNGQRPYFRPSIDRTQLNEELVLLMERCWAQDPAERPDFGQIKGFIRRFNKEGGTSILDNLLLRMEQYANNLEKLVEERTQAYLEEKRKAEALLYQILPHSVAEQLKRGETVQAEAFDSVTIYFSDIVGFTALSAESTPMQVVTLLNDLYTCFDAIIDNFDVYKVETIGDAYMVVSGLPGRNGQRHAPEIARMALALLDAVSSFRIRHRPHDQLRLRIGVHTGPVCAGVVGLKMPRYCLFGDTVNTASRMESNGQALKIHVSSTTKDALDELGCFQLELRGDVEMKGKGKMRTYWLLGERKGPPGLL

Homo sapiens [15] = organism: Homo sapiens; assay: Inhibition of phospholipase C at 1 uM
Homo sapiens [16] = organism: Homo sapiens; assay: Inhibition of site 2 of sodium channel at 1 uM
[17] = molecular target: Nociceptin receptor (Homo sapiens) (UniProt P41146); assay: Inhibition of ORL1 receptor at 1 uM
Homo sapiens [18] = organism: Homo sapiens; assay: Inhibition of PCP receptor at 1 uM
[19] = molecular target: Gastrin/cholecystokinin type B receptor (Homo sapiens) (UniProt P32239); assay: Inhibition of CCK2 receptor at 1 uM
[20] = molecular target: 5-hydroxytryptamine receptor 7 (Homo sapiens) (UniProt P34969); assay: Inhibition of 5HT7 receptor at 1 uM
[21] = Half life in human liver microsome; format: ADME; details: liver microsomes
[22] = molecular target: D(4) dopamine receptor (Homo sapiens) (UniProt P21917); assay: Inhibition of D4.4 receptor at 1 uM
[23] = molecular target: Neuronal acetylcholine receptor; alpha4/beta2 (Rattus norvegicus) (UniProt P09483+P12390); assay: Inhibition of [3H]cytisine binding to alpha4beta2 nAChR in rat brain homogenate at 1 uM; format: tissue-based
How it was run: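 Radioligand displacement in rat brain homogenate with [³H]cytisine as the α4β2 ligand; test compound at 1 µM; value reported as % block of binding.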

[24] = molecular target: C-X-C chemokine receptor type 2 (Homo sapiens) (UniProt P25025); assay: Inhibition of CXCR2 at 1 uM
[25] = molecular target: Endothelin receptor type B (Homo sapiens) (UniProt P24530); assay: Inhibition of human ETB receptor at 1 uM
[26] = molecular target: 5-hydroxytryptamine receptor 1A (Homo sapiens) (UniProt P08908); assay: Inhibition of 5HT1A receptor at 1 uM
[27] = molecular target: D(1B) dopamine receptor (Homo sapiens) (UniProt P21918); assay: Inhibition of D5 receptor at 1 uM
[28] = molecular target: Substance-K receptor (Homo sapiens) (UniProt P21452); assay: Inhibition of NK2 receptor at 1 uM
[29] = molecular target: D(3) dopamine receptor (Homo sapiens) (UniProt P35462); assay: Inhibition of D3 receptor at 1 uM
hERG = hERG (Homo sapiens, UniProt Q12809); assay: Inhibition of hERG expressed in HEK293 cells at 20 uM by patch clamp assay; format: toxicity, cell-based; details: HEK293 cells that express hERG
How it was run: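 hERG current (IKr) in HEK cells recorded by patch clamp; compound applied at 2 and 20 µM; % block of current reported at each concentration.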

[30] = molecular target: Platelet-derived growth factor receptor (Homo sapiens) (UniProt P09619+P16234); assay: Inhibition of PDGF receptor at 1 uM; format: protein-complex assay
[31] = molecular target: Cathepsin B (Homo sapiens) (UniProt P07858); assay: Inhibition of cathepsin B at 1 uM
[32] = Oral bioavailability in rat at 5 mg/kg; format: ADME, organism-based; details: in vivo
[33] = molecular target: Glutamate [NMDA] receptor (Homo sapiens) (UniProt Q05586+Q12879+Q13224+O15399+O60391+Q14957+Q8TCU5); assay: Inhibition of NMDA receptor at 1 uM; format: protein-complex assay
[34] = molecular target: Calcitonin gene-related peptide type 1 receptor (Homo sapiens) (UniProt Q16602); assay: Inhibition of CGRP receptor at 1 uM
[35] = Volume of distribution in rat at 5 mg/kg; format: ADME, organism-based; parameters: dose 5 mg/kg; details: in vivo, read-out: Vdss
[36] = molecular target: L-type calcium channel, verapamil site (Homo sapiens, UniProt O60840+Q01668+Q13698+Q13936); assay: Inhibition of verapamil site of Calcium channel L type at 1 uM; format: protein assay
[37] = molecular target: Nitric oxide synthase, inducible (Homo sapiens) (UniProt P35228); assay: Inhibition of Nitric oxide synthase, inducible at 1 uM
Chain of Nitric oxide synthase, inducible (Homo sapiens) (P35228 whole entry): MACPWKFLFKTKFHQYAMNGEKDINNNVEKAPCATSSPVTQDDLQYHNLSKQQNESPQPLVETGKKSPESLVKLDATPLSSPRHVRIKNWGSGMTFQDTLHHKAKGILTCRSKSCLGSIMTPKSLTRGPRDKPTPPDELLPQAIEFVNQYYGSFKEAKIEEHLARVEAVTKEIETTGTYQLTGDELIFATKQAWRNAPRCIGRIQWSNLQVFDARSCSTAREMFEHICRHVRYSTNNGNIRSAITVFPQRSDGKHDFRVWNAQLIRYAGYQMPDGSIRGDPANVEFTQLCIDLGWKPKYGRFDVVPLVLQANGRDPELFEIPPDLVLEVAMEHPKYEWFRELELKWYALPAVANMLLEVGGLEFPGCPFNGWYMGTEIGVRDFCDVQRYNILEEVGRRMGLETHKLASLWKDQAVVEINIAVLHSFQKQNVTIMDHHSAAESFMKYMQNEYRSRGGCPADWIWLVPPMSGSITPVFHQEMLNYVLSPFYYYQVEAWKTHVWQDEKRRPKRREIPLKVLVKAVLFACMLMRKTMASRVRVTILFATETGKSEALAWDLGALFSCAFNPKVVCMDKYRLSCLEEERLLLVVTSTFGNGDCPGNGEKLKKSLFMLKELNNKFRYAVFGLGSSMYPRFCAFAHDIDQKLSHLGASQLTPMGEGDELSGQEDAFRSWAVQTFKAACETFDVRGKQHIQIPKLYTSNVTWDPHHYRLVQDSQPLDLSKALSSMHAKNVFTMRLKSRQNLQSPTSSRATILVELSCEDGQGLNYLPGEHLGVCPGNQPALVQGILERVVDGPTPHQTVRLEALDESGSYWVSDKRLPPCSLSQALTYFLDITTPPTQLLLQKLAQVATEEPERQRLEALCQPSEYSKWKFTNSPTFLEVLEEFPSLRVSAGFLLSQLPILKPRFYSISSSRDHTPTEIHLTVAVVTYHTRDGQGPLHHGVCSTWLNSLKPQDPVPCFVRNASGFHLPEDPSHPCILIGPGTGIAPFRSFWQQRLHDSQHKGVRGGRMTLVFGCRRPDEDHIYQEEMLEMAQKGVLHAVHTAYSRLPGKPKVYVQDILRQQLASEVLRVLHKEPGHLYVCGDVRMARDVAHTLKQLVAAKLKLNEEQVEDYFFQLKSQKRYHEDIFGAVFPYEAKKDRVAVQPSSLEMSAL

[38] = Ratio of drug level in brain against plasma in rat by MBUA method after 60 min; format: ADME, organism-based; details: brain and plasma
[39] = molecular target: Acetylcholine receptor; alpha1/beta1/delta/gamma (Homo sapiens, UniProt P02708+P07510+P11230+Q07001); assay: Inhibition of alpha-1-beta-1-gamma-delta nAChR expressed in TE671cells by FLIPR assay; format: functional, cell-based, TE-671
How it was run: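 Functional FLIPR read-out in TE671 cells expressing native muscle-type α1β1γδ nAChR, cell-based; tested for agonist and antagonist activity; IC50 in µM.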

[40] = molecular target: 5-hydroxytryptamine receptor 5A (Homo sapiens) (UniProt P47898); assay: Inhibition of 5HT5A receptor at 1 uM
Chain of 5-hydroxytryptamine receptor 5A (Homo sapiens) (P47898 whole entry): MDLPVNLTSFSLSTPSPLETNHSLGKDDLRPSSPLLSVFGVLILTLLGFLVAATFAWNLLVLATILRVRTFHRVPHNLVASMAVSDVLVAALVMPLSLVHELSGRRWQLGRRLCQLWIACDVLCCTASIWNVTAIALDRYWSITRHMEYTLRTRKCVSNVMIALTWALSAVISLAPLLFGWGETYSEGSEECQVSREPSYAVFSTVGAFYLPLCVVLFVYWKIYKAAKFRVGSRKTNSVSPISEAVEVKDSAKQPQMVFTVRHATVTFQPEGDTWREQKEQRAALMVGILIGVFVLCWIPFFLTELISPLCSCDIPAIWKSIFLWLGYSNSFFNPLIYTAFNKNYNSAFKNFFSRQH

Q: With `O=C(N[C@H]1CN2CCC1CC2)c1cc2ccoc2cn1` [PHA-543613] as the molecule, how does the Activity [1] read?
A: 103%

Q: What about the inhibition [2] of the same molecule?
A: < 10%

Q: And the inhibition [3]?
A: < 10%

Q: What about the Activity (Rattus norvegicus [4]) of the same molecule?
A: Active

Q: What about the inhibition [5] of the same molecule?
A: 15%

Q: What about the inhibition [6] of the same molecule?
A: < 10%

Q: And the Activity (Rattus norvegicus [7])?
A: Active

Q: And the inhibition [8]?
A: < 10%

Q: What about the inhibition [9] of the same molecule?
A: < 10%

Q: And the inhibition [10]?
A: < 10%

Q: What about the inhibition at 1 µM (MAO-A) of the same molecule?
A: < 10%

Q: And the inhibition [11]?
A: 20%

Q: What about the Activity (Rattus norvegicus [12]) of the same molecule?
A: Active

Q: And the inhibition [13]?
A: < 10%

Q: And the inhibition [14]?
A: < 10%

Q: What about the inhibition (Homo sapiens [15]) of the same molecule?
A: < 10%

Q: What about the inhibition (Homo sapiens [16]) of the same molecule?
A: 13%

Q: What about the inhibition [17] of the same molecule?
A: < 10%

Q: And the inhibition (Homo sapiens [18])?
A: < 10%

Q: And the inhibition [19]?
A: < 10%

Q: What about the inhibition [20] of the same molecule?
A: < 10%

Q: And the half-life [21]?
A: > 2 h

Q: What about the inhibition [22] of the same molecule?
A: 10%

Q: And the inhibition [23]?
A: 13%

Q: And the inhibition [24]?
A: < 10%

Q: And the inhibition [25]?
A: < 10%

Q: And the inhibition [26]?
A: < 10%

Q: And the inhibition [27]?
A: < 10%

Q: And the inhibition [28]?
A: < 10%

Q: What about the inhibition [29] of the same molecule?
A: 10%

Q: What about the inhibition at 20 µM (hERG) of the same molecule?
A: 29%

Q: What about the inhibition [30] of the same molecule?
A: < 10%

Q: And the inhibition [31]?
A: < 10%

Q: What about the bioavailability [32] of the same molecule?
A: 65%

Q: What about the inhibition [33] of the same molecule?
A: 11%

Q: What about the inhibition [34] of the same molecule?
A: < 10%

Q: What about the Vd [35] of the same molecule?
A: 1.8 L/kg

Q: What about the inhibition at 1 µM [36] of the same molecule?
A: < 10%

Q: And the inhibition [37]?
A: < 10%

Q: And the Kp at 1 h [38]?
A: 1.5

Q: What about the IC50 [39] of the same molecule?
A: > 100 µM

Q: What about the inhibition [40] of the same molecule?
A: < 10%
